# Assay results: PMC6457131 (AIDS (London, England), 2019)
# “Also recorded” adds a separate entry of the source.
# How the values were obtained:
# EcoHIV-infected mice [1] = conditions: cited from earlier work
# EcoHIV-infected mice [2] = experiment: Contextual fear conditioning; type: in vivo; conditions: 129x1/SvJ mice, 1 month after infection, during intranasal insulin treatment
# EcoHIV = EcoHIV burdens in spleen cells and brain by quantitative PCR; type: in vivo, mice
# EcoHIV-infected mice [3] = experiment: Radial arm water maze; type: in vivo, C57BL/6J mice
# [4] = Intranasal insulin pharmacokinetics in plasma, CSF and cortex; type: in vivo, C57BL/6 mice
# [5] = tested on: neuronal function and metabolism-related genes in the brain; type: in vivo, mice; conditions: intranasal insulin daily for 9 days
# [6] = tested on: MAP2 and NeuN in CA1 and CA3 regions of the hippocampus; experiment: Hippocampal neuronal integrity by MAP2/NeuN immunofluorescence staining; type: in vivo, mice
# How it was run: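 Brains came from 3 mice per variable after behavioural testing. After perfusion, frozen sections were immunostained for MAP2 (dendrites) and NeuN (neuronal nuclei) and imaged by confocal microscopy. Fluorescence was quantified in hippocampal CA1 and CA3.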
# [7] = intranasal 2.4 IU; cited from earlier work
# [8] = intranasal insulin daily for 9 days, QPCR
# [9] = intranasal 2.4 IU/mouse, uninfected mice, n = 3-8/group, observed value, ELISA
# [10] = intranasal 2.4 IU/mouse, converted with 1 μIU/ml = 0.14 pmol/l
compound,measurement,setting,value
[N-]=[N+]=CC(=O)CC[C@H](N)C(=O)O [6-diazo-5-oxo-L-norleucine],EcoHIV virus replication,EcoHIV-infected mice [1],but not virus replication
same,murine NCI caused by EcoHIV,EcoHIV-infected mice [1],can be prevented
Human insulin,contextual freezing response time of infected mice,EcoHIV-infected mice [2],returned the freezing response time of infected mice to that of uninfected animals
same,peripheral virus burdens after discontinuation of insulin treatment,EcoHIV; EcoHIV + insulin/disc group compared with untreated mice,significantly increased
same,"HIV DNA brain levels, 3 months after infection",EcoHIV; [8],not significantly affected
same,"HIV brain burdens, 1 month after infection",EcoHIV; [8],significantly reduced
same,"HIV levels in spleen, 1 month after infection",EcoHIV; [8],no effect
same,"RAWM visible platform latency (mobility, vision, motivation)","EcoHIV-infected mice [3]; all mouse groups, intranasal insulin daily for 9 days",performed equally well
same,day of RAWM testing at which maximum effect on working memory was reached,"EcoHIV-infected mice [3]; infected mice, daily retention trial",≤ 5 days
same,"NCI in RAWM, 3 months after infection","EcoHIV-infected mice [3]; intranasal 2.4 IU/mouse daily for 9 days, started 3 months after EcoHIV infection",completely reversed; also recorded: fully reversible
same,RAWM performance of infected animals after treatment cessation,"EcoHIV-infected mice [3]; last 3-day average, compared with infected, continually treated animals",dramatically worsened
same,cortex insulin level above baseline,[4]; for 3 h following intranasal 2.4 IU/mouse,more than 10 fold
same,duration of therapeutic intracerebral insulin concentrations,[4]; intranasal 2.4 IU/mouse,2 to 3 h
same,"time by which insulin cleared to baseline, cortex",[4]; intranasal 2.4 IU/mouse,≤ 6 h
same,"time by which insulin cleared to baseline, plasma",[4]; intranasal 2.4 IU/mouse,≤ 6 h
same,"time by which insulin cleared, CSF",[4]; intranasal 2.4 IU/mouse,≤ 3 h
same,"Cmax, CSF",[4]; [9],17 μIU/ml
same,"Cmax, plasma",[4]; [9],11.7 μIU/ml
same,"Tmax, CSF",[4]; [9],1 h
same,"Cmax, CSF",[4]; [10],2.38 pmol/L
same,"Cmax, cortex",[4]; [10],7.42 pM
same,"Cmax, plasma",[4]; [10],1.64 pmol/L
same,half-life of insulin in cerebrospinal fluid,[4]; intranasal administration to mice,about 2 h
same,downmodulation of fourteen genes in brains of EcoHIV-infected mice,[5],fully reversed
same,NeuN staining of neuronal cell bodies in hippocampus,[6]; all conditions tested,remained unaltered
same,MAP2 dendrite staining in CA1 and CA3 regions of hippocampus of infected mice,"[6]; intranasal insulin daily for 9 days, three mice per variable",levels similar to uninfected mice
same,energy metabolism in mouse brain,[7],increases energy metabolism in mouse brain
same,plasma glucose levels,[7],but not plasma glucose levels
